From ChEMBL document CHEMBL5661979, “Pharmacological inhibition of BMK1 suppresses tumor growth through promyelocytic leukemia protein” (Cancer Cell, 2010)

Key:
[1] = target: Serine/threonine-protein kinase TAO3 (Homo sapiens, UniProt Q9H2K8); assay: Inhibition of TAO3 in human HeLa cells lysate pre incubated for 15 mins followed by ATP acyl phosphate probe addition and measured after 10 mins by LC-MS/MS analysis; format: subcellular
[2] = target: T1, Serine/threonine-protein kinase Nek9 (Homo sapiens) (UniProt Q8TD19); assay: Inhibition of NEK9 in human HeLa cells lysate at 50 uM pre incubated for 15 mins followed by ATP acyl phosphate probe addition and measured after 10 mins by LC-MS/MS analysis relative to control; format: subcellular; details: time 25.0 min
T1 sequence (whole entry): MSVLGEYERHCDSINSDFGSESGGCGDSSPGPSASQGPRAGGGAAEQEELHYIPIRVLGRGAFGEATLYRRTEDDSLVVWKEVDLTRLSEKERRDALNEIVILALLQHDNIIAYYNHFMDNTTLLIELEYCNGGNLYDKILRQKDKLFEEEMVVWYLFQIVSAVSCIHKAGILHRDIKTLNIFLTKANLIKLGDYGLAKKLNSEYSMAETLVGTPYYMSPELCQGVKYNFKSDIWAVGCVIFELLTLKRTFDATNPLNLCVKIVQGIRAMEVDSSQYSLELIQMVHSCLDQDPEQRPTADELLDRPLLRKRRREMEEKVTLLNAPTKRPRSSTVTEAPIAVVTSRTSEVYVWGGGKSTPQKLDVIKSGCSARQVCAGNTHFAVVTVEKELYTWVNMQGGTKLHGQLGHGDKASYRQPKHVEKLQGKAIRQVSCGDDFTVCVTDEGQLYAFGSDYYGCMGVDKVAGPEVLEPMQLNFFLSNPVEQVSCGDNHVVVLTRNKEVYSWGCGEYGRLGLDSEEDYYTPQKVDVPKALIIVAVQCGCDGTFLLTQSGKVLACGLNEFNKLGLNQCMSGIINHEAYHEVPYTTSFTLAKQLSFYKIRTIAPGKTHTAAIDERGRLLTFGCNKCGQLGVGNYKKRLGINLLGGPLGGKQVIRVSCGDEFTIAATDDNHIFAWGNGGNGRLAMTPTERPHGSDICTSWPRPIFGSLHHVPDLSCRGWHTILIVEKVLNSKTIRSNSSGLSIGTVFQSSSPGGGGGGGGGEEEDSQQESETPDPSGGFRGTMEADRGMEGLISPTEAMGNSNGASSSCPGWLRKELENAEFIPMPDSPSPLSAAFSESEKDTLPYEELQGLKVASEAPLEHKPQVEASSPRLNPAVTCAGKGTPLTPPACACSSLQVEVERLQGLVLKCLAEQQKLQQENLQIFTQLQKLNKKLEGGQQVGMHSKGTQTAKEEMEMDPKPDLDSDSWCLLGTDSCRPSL

[3] = target: Phosphatidylinositol 4-phosphate 3-kinase C2 domain-containing subunit beta (Homo sapiens, UniProt O00750); assay: Inhibition of PIK3C2B in human HeLa cells lysate pre incubated for 15 mins followed by ATP acyl phosphate probe addition and measured after 10 mins by LC-MS/MS analysis; format: subcellular
[4] = target: Glycogen synthase kinase-3 beta (Homo sapiens, UniProt P49841); assay: Inhibition of GSK3B isoform 2 in human HeLa cells lysate pre incubated for 15 mins followed by ATP acyl phosphate probe addition and measured after 10 mins by LC-MS/MS analysis; format: subcellular
[5] = target: Serine/threonine-protein kinase 16 (Homo sapiens, UniProt O75716); assay: Inhibition of MPSK1 in human HeLa cells lysate at 50 uM pre incubated for 15 mins followed by ATP acyl phosphate probe addition and measured after 10 mins by LC-MS/MS analysis relative to control; format: subcellular; details: time 25.0 min
[6] = target: Interferon-induced, double-stranded RNA-activated protein kinase (Homo sapiens, UniProt P19525); assay: Inhibition of PKR in human HeLa cells lysate pre incubated for 15 mins followed by ATP acyl phosphate probe addition and measured after 10 mins by LC-MS/MS analysis; format: subcellular
[7] = Toxicity in C57Bl/6 mouse assessed as effect on total bilirubin level at 50 mg/kg, ip for 14 days (reference value: 0.3 mg/dl); format: organism-based; details: in vivo, 336 h, time 14 day
[8] = target: T2, Mixed lineage kinase domain-like protein (Homo sapiens) (UniProt Q8NB16); assay: Inhibition of MLKL in human HeLa cells lysate at 10 uM pre incubated for 15 mins followed by ADP acyl phosphate probe addition and measured after 10 mins by LC-MS/MS analysis relative to control; format: subcellular; details: time 25.0 min
T2 sequence (whole entry): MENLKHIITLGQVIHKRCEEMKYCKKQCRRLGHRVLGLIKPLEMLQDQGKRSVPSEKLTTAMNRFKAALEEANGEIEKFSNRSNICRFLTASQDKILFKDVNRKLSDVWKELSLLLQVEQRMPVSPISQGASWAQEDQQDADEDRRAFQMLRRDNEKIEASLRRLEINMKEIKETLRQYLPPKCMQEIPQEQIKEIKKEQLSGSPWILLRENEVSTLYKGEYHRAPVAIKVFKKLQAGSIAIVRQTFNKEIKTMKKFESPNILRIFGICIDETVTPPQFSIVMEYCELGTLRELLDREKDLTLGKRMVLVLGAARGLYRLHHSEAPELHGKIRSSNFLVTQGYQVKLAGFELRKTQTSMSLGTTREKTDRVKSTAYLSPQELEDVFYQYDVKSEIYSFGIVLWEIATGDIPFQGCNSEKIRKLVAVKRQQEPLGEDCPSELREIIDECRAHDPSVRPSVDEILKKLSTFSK

[9] = target: T3, Dual specificity mitogen-activated protein kinase kinase 4 (Homo sapiens) (UniProt P45985); assay: Inhibition of MAP2K4 in human HeLa cells lysate at 50 uM pre incubated for 15 mins followed by ADP acyl phosphate probe addition and measured after 10 mins by LC-MS/MS analysis relative to control; format: subcellular; details: time 25.0 min
T3 sequence (whole entry): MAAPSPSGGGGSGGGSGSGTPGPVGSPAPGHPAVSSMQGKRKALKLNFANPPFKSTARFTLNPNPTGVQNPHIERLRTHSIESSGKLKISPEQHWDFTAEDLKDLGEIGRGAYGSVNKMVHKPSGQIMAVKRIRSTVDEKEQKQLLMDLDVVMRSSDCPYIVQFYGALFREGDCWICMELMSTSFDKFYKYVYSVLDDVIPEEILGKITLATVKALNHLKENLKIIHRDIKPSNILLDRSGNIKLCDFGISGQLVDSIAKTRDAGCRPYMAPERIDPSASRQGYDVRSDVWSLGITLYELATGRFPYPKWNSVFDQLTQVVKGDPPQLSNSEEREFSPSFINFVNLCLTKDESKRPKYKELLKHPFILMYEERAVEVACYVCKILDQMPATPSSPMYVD

[10] = target: Activated CDC42 kinase 1 (Homo sapiens, UniProt Q07912); assay: Inhibition of ACK1 in human HeLa cells lysate at 10 uM pre incubated for 15 mins followed by ADP acyl phosphate probe addition and measured after 10 mins by LC-MS/MS analysis relative to control; format: subcellular; details: time 25.0 min
Method in brief: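 HeLa cell lysates (5 mg/mL total protein) were preincubated with inhibitor at 0, 0.8, 2, 10 or 50 μM for 15 min. ATP or ADP acylphosphate probe was then added (5 μM final) for 10 min, and reactions were stopped with urea. Up to four fragment ions per kinase probe-peptide were quantified by targeted MS. % inhibition was taken relative to untreated lysate. Run in duplicate.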

Chain of Glycogen synthase kinase-3 beta (P49841 whole entry, canonical isoform): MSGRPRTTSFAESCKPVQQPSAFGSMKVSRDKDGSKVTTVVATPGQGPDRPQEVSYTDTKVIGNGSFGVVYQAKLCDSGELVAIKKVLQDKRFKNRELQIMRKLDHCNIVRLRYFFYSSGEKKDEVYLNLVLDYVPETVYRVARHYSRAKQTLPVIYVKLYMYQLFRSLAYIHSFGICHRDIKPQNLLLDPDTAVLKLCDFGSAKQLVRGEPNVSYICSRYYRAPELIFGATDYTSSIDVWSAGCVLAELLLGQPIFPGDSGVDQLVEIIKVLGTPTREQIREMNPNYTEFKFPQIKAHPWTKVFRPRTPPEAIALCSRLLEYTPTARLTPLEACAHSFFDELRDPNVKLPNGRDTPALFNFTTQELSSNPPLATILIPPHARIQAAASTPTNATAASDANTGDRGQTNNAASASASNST
Chain of Serine/threonine-protein kinase 16 (O75716 whole entry): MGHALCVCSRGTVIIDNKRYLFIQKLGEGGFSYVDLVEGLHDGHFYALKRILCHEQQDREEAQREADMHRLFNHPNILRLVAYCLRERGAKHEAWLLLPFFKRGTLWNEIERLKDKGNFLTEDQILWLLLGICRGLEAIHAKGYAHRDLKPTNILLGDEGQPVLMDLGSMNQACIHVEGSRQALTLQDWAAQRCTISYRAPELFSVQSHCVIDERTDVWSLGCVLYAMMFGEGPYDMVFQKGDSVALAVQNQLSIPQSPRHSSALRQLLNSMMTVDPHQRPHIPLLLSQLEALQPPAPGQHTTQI
Chain of Interferon-induced, double-stranded RNA-activated protein kinase (P19525 whole entry): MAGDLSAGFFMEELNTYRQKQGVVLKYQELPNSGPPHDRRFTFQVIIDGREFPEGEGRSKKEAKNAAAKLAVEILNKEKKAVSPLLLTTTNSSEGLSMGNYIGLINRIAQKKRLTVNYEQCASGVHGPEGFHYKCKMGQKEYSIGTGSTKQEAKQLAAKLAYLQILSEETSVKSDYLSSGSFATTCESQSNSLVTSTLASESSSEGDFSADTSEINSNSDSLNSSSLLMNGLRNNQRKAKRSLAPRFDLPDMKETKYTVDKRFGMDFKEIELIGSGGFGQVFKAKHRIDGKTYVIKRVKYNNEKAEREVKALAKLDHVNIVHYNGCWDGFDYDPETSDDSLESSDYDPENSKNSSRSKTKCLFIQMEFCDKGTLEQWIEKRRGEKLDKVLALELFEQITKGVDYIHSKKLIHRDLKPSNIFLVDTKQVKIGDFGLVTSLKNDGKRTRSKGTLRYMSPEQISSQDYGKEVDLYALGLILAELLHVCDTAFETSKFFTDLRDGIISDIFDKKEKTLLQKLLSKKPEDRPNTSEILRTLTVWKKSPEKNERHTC
Chain of Activated CDC42 kinase 1 (Q07912 whole entry, looked up, the tested form may be a part): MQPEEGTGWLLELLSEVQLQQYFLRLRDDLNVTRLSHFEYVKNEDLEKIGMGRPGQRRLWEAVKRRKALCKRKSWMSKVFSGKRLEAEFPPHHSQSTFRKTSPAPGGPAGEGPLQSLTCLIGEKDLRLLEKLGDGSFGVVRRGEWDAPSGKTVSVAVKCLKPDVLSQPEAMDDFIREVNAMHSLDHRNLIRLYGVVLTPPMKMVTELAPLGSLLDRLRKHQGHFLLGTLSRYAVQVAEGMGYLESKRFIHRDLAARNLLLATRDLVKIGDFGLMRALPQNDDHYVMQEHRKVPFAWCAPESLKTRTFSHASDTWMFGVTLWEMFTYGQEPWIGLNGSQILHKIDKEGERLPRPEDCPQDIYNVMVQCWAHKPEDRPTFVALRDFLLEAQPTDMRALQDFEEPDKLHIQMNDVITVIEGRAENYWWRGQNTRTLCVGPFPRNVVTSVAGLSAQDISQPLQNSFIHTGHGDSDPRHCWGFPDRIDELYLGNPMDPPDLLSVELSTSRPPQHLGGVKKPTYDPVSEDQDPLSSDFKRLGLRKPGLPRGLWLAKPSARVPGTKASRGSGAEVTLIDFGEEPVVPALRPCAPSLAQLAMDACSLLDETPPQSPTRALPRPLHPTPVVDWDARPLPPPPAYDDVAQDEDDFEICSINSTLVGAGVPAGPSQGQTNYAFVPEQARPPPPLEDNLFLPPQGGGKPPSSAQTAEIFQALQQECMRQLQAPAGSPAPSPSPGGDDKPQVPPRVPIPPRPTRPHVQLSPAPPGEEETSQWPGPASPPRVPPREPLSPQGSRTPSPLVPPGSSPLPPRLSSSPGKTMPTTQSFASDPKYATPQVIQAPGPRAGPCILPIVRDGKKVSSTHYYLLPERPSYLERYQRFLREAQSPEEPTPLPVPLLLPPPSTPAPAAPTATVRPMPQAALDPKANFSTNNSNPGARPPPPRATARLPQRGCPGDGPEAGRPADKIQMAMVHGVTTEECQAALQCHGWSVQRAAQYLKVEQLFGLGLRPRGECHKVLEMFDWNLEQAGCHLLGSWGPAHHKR
Chain of Serine/threonine-protein kinase TAO3 (Q9H2K8 whole entry): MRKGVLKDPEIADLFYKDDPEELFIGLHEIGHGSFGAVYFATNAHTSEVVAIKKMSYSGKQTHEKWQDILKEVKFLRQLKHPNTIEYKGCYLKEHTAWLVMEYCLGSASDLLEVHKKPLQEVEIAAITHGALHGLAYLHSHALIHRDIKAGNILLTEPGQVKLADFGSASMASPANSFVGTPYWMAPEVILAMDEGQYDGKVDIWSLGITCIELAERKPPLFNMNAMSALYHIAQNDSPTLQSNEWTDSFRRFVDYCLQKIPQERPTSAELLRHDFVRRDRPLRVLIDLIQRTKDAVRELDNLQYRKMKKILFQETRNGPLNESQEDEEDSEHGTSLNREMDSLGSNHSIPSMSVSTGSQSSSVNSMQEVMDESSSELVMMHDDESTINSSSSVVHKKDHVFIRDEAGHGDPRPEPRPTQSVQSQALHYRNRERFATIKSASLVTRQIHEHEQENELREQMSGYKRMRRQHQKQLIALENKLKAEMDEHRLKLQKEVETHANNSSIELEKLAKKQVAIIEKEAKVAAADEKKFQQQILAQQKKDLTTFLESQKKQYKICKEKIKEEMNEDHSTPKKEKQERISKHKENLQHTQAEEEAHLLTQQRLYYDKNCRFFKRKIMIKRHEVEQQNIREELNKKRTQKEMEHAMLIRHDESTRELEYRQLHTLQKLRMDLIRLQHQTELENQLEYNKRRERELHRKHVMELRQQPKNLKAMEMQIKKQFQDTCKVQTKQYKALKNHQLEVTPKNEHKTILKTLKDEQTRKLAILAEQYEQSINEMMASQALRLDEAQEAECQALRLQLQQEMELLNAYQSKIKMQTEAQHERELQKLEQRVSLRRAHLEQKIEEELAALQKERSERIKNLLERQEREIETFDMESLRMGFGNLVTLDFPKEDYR
Chain of Phosphatidylinositol 4-phosphate 3-kinase C2 domain-containing subunit beta (O00750 whole entry, the tested form may be a part, canonical isoform): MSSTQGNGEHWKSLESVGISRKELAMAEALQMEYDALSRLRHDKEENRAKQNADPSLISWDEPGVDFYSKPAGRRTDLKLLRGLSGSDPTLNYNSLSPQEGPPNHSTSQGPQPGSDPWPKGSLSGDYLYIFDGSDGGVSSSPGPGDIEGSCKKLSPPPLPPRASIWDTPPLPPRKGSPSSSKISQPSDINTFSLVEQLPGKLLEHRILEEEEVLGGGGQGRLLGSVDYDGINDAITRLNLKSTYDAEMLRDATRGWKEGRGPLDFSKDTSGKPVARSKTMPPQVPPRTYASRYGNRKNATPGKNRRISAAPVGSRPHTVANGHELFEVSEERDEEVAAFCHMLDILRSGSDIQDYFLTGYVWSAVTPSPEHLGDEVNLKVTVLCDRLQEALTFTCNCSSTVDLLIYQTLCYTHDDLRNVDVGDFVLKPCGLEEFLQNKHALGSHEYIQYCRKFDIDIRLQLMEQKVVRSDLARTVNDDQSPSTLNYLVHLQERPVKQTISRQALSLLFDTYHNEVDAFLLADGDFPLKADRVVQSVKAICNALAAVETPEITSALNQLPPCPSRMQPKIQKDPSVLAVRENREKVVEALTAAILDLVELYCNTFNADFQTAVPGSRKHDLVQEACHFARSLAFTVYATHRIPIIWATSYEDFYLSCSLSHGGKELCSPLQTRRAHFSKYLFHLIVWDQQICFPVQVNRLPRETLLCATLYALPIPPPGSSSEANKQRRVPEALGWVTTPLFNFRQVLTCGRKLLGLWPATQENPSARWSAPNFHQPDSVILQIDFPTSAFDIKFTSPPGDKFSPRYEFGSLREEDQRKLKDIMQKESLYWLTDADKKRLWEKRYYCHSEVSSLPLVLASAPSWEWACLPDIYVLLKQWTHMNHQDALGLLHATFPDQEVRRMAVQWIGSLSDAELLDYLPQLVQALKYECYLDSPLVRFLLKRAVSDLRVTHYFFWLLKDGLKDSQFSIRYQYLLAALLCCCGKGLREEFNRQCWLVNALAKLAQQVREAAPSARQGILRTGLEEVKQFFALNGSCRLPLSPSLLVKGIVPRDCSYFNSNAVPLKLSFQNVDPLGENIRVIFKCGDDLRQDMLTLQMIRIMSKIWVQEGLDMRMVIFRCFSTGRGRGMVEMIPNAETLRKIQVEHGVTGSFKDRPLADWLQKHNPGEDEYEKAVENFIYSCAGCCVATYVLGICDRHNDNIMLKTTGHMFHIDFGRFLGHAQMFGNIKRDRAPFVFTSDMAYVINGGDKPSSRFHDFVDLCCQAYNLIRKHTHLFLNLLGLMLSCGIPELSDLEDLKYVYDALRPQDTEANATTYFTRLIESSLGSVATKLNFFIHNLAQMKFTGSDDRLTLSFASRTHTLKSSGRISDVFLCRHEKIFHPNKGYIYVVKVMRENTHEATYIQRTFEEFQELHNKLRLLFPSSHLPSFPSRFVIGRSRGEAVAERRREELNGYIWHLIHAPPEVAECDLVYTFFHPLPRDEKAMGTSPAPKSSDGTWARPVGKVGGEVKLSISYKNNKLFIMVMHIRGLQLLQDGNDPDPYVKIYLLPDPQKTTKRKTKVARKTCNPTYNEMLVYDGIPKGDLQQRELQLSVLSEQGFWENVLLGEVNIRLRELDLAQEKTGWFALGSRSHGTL

For `CCOc1cc(N2CCC(O)CC2)ccc1Nc1ncc2c(n1)N(C)c1ccccc1C(=O)N2C`, the IC50 [1] was over 50 µM, the inhibition [2] was -1.6% and the IC50 [3] was over 50 µM. The IC50 [4] was over 50 µM, the inhibition [5] was -8.9% and the IC50 [6] was over 50 µM. For the same molecule, the Activity [7] was 0.3 mg/dL, the inhibition [8] was 12% and the inhibition [9] was 3.1%. For the same molecule, the inhibition [10] was 37%.
